We go through six compounds from ChEMBL document CHEMBL1157620, “1-(Aryl)-6-[alkoxyalkyl]-3-azabicyclo[3.1.0]hexanes and 6-(aryl)-6-[alkoxyalkyl]-3-azabicyclo[3.1.0]hexanes: a new series of potent and selective triple reuptake inhibitors” (J Med Chem, 2010).

By pIC50 is commonly meant −log10 of the IC50, conventionally taken in molar units. The term pKi denotes the Ki on a negative log10 scale, so that one unit is a factor of ten.

pIC50, pKi: −log10 of the molar value. The source made the active and inactive calls. The rule behind the calls is not given here.

Assay [1] addresses Cytochrome P450 3A4 (Homo sapiens, UniProt P08684). The assay can be described thus: Inhibition of human CYP3A4 by fluorescence assay.
The target of assay [2] is T1, Sodium-dependent serotonin transporter (Homo sapiens, UniProt P31645). As to the kind of experiment: Displacement of [3H]citalopram from human recombinant SERT expressed in BacMam virus-transduced cells by scintillation proximity assay. Type of assay: cell-based. The method, boiled down: (§1)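 BacMam-transduced membranes in SPA format. SERT: 1 mg/mL beads, 6 μg/mL membranes, 3 nM [3H]citalopram. NET: 2 mg/mL beads, 40 μg/mL membranes, 10 nM [3H]nisoxetine. Incubated overnight at room temperature; pKi from pIC50 by Cheng-Prusoff.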
T1 sequence (P31645 whole entry): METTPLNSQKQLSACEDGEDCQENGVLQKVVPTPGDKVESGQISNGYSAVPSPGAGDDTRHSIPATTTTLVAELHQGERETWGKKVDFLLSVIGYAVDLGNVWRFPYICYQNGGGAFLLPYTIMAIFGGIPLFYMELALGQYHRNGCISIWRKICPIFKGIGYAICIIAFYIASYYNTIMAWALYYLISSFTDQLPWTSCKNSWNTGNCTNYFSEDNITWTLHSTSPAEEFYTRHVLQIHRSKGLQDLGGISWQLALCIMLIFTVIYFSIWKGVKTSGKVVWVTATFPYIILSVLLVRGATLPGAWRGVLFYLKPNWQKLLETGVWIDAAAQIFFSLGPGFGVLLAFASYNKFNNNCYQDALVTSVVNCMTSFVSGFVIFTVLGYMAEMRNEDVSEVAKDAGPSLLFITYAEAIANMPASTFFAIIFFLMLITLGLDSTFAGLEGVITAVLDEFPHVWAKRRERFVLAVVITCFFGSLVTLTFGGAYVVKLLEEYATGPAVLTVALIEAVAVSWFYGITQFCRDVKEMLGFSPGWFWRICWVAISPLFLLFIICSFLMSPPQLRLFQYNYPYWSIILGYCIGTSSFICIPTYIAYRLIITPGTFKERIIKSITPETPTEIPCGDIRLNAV
On the technique in general: In a radioligand displacement assay an active substance lowers the binding of a labelled ligand.

The target of assay [3] is Cytochrome P450 2D6 (Homo sapiens, UniProt P10635). As to the kind of experiment: Inhibition of human […] by fluorescence assay. Type of assay: ADME. Summed up:
(§2)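 Recombinant human P450 bactosomes (0.1 mg/mL) in 50 mM phosphate, pH 7.4. Test compound at 0.1-10 μM, preincubated 10 min at 37 °C with fluorogenic substrate: ethoxyresorufin 0.5 μM (1A2), FCA 50 μM (2C9), BMC 10 μM (2C19), MMC 10 μM (2D6).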

Assay [4] addresses Cytochrome P450 2C19 (Homo sapiens, UniProt P33261). The assay can be described thus: Inhibition of human CYP2C19 by fluorescence assay. It is filed as ADME. Summed up:
as §2

In assay [5] the target is T2, Cytochrome P450 1A2 (Homo sapiens, UniProt P05177).
T2 sequence (P05177 whole entry): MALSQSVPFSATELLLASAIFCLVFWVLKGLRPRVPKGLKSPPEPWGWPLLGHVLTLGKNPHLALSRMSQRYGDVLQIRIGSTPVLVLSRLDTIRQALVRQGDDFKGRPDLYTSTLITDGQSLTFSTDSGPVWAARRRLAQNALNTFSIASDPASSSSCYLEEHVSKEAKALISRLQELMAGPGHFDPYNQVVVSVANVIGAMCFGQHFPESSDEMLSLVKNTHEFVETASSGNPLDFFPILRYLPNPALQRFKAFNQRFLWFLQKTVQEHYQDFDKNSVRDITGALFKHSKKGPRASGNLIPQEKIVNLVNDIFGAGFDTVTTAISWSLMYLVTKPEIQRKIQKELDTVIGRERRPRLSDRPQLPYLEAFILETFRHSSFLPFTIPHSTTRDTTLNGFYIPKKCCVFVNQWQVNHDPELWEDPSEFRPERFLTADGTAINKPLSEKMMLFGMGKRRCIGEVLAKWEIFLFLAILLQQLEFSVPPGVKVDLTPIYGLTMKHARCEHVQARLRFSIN
As to the kind of experiment: Inhibition of human CYP1A2 by fluorescence assay. Type of assay: ADME. Summed up:
as §2

Assay [6] has as its target T3, Sodium-dependent noradrenaline transporter (Homo sapiens, UniProt P23975). The assay can be described thus: Displacement of [3H]nisoxetine from human recombinant NET expressed in BacMam virus-transduced cells by scintillation proximity assay. Type of assay: cell-based. Summed up:
as §1

The target of assay [7] is Cytochrome P450 2C9 (Homo sapiens, UniProt P11712). The assay can be described thus: Inhibition of human CYP2C9 by fluorescence assay. It is filed as ADME. The method, boiled down: as §2
Chain of Cytochrome P450 2C9 (P11712 whole entry): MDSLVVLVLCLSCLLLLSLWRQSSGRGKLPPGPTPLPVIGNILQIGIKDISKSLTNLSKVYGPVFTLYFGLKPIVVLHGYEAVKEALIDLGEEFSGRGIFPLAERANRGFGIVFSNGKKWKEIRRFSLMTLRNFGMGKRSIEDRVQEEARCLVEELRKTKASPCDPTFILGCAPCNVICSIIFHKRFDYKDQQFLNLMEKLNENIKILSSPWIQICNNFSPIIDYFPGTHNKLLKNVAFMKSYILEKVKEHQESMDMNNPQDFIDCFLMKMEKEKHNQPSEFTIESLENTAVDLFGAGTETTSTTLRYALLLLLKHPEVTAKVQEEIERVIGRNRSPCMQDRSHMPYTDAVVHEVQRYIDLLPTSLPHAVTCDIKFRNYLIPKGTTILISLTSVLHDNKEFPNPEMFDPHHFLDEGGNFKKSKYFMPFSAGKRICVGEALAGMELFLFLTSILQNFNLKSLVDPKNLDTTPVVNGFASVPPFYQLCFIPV
Assay [8] deals with T4, Sodium-dependent dopamine transporter (Homo sapiens, UniProt Q01959). The assay can be described thus: Displacement of [3H]WIN-35428 from human recombinant DAT expressed in BacMam virus-transduced cells by scintillation proximity assay. Type of assay: cell-based.
T4 sequence (Q01959 whole entry): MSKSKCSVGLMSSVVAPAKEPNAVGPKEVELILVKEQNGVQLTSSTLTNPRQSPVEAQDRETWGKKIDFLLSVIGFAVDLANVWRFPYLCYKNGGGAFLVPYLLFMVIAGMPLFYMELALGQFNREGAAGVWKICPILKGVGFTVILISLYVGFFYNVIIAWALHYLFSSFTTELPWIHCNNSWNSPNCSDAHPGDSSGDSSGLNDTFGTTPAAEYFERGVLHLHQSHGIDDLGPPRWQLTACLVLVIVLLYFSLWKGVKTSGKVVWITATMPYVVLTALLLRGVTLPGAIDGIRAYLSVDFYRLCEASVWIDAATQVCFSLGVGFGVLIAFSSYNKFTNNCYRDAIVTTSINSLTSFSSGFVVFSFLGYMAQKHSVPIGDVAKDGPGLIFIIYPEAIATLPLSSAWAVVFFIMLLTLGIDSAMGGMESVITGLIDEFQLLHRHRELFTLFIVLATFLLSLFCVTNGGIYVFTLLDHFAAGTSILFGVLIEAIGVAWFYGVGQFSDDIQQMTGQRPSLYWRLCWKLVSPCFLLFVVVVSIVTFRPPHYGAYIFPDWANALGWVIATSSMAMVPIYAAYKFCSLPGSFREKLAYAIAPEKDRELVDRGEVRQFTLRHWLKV
Assay [9] relates to Mus musculus. As to the kind of experiment: Antidepressant-like activity in CD1 mouse assessed as reduction in immobility time at 3 mg/kg, po administered 120 mins before test by forced swimming test. Type of assay: functional, organism-based. Details: dose 3 mg/kg. Summed up: (§3)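 Naive male CD-1 mice, 25-30 g, dosed orally 120 min before the swim test. Immobility (floating upright, only small movements to keep the head above water) was scored over the last 4 min of a 6 min session by an observer blind to treatment, from video.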

Assay [10] has as its system Mus musculus. As to the kind of experiment: Increase in spontaneous locomotor activity in CD1 mouse at 10 mg/kg, po administered 120 mins before test measured for 30 mins. It is filed as functional, organism-based. Further details: dose 10 mg/kg. The method, boiled down:
(§4)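 CD-1 mice dosed orally at 3, 10 or 30 mg/kg, 120 min before test. Total distance travelled recorded over 30 min in infrared activity boxes.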

For assay [11], the system named is Mus musculus. As to the kind of experiment: Potentiation of 5-hydroxytryptophan-induced stereotpic behavior in po dosed CD1 mouse administered 120 mins before 5HTP challenge measured for 30 mins. Type of assay: functional, organism-based. Summed up: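 CD-1 mice dosed orally 120 min before 5-HTP (100 mg/kg ip). Videotaped for 30 min and scored for hyperlocomotion, hind-limb abduction, flat body posture, head twitches/tremor and body tremor.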

Assay [12] deals with Rattus norvegicus. The assay can be described thus: Enhancement of locomotor activity of CD rat at 1 mg/kg, ip. Type of assay: functional, organism-based. Details: dose 1 mg/kg. Summed up:
(§5)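 Male CD rats, 280-310 g, with microdialysis probe in left medial prefrontal cortex, freely moving, locomotion recorded at the same time. Dosed ip at 0.1, 0.3 or 1 mg/kg. Dialysate collected every 20 min after 2 h of perfusion, for 3 h post dose. NA, DA and 5-HT by HPLC with electrochemical detection; two-way repeated-measures ANOVA.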

The subject of assay [13] is Rattus norvegicus. The assay can be described thus: Increase in extracellular norepinephrine level in frontal cortex of free moving CD rat at 1 mg/kg, ip after 3 hrs by microdialysis. It is filed as functional, organism-based. Details: dose 1 mg/kg. Summed up:
as §5

Assay [14] is filed under the species Homo sapiens. As to the kind of experiment: Selectivity for human recombinant SERT over human recombinant DAT.
Assay [15] has as its system Rattus norvegicus. The assay can be described thus: Increase in extracellular dopamine level in frontal cortex of free moving CD rat at 1 mg/kg, ip after 3 hrs by microdialysis. It is filed as functional, organism-based. Further details: dose 1 mg/kg. Summed up: as §5
Assay [16] concerns Mus musculus. As to the kind of experiment: Increase in spontaneous locomotor activity in CD1 mouse at 30 mg/kg, po administered 120 mins before test measured for 30 mins. Details: dose 30 mg/kg. It is filed as functional, organism-based. Summed up: as §4
The subject of assay [17] is Rattus norvegicus. The assay can be described thus: Increase in extracellular serotonin level in frontal cortex of free moving CD rat at 1 mg/kg, ip after 3 hrs by microdialysis. Type of assay: functional, organism-based. Details: dose 1 mg/kg. The method, boiled down: as §5
Assay [18] relates to Mus musculus. As to the kind of experiment: Antidepressant-like activity in CD1 mouse assessed as reduction in immobility time at 10 mg/kg, po administered 120 mins before test by forced swimming test. Type of assay: functional, organism-based. Details: dose 10 mg/kg. Summed up: as §3
Assay [19] has as its system Mus musculus. As to the kind of experiment: Increase in spontaneous locomotor activity in CD1 mouse at 3 mg/kg, po administered 120 mins before test measured for 30 mins. It is filed as functional, organism-based. Further details: dose 3 mg/kg. The method, boiled down: as §4
Assay [20] concerns Mus musculus. The assay can be described thus: Potentiation of 5-hydroxytryptophan-induced stereotpic behavior in CD1 mouse at 10 mg/kg, po administered 120 mins before 5HTP challenge measured for 30 mins. It is filed as functional, organism-based. Further details: dose 10 mg/kg. The method, boiled down:
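Naive male CD-1 mice (25-30 g) were dosed orally 120 min before an ip injection of 5-HTP (100 mg/kg). Each mouse was then placed alone in a perspex box and videotaped. For the next 30 min, observers scored aimless hyperlocomotor activity, hind-limb abduction, flat body posture, head twitches/tremor and body tremor.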

The target in assay [21] is T3, Sodium-dependent noradrenaline transporter. As to the kind of experiment: Inhibition of [3H]noradrenalin reuptake at human NET expressed in LLCPK cells by scintillation proximity assay. It is filed as cell-based. Summed up: (§6)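 Uptake-SPA on stably transfected LLCPK cells in HEPES buffer, pH 7.4. SERT: 25000 cells/well, 1.5 mg/mL beads, 35 nM [3H]serotonin. NET: 50000 cells/well, 1.5 mg/mL beads, 45 nM [3H]noradrenalin. DAT: 75000 cells/well, 2 mg/mL beads, 75 nM [3H]dopamine. Concentrations are those of the substrate addition. 1 h at room temperature; 4-parameter fit.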

Assay [22] has as its target T4, Sodium-dependent dopamine transporter. As to the kind of experiment: Inhibition of [3H]dopamine reuptake at human DAT expressed in LLCPK cells by scintillation proximity assay. Type of assay: cell-based. The method, boiled down:
as §6
Background: In a scintillation proximity assay essentially only radioactivity close to the scintillant gives light.

The target in assay [23] is T1, Sodium-dependent serotonin transporter. The assay can be described thus: Inhibition of [3H]serotonin reuptake at human SERT expressed in LLCPK cells by scintillation proximity assay. Type of assay: cell-based. The method, boiled down:
as §6

T3 sequence (P23975 whole entry): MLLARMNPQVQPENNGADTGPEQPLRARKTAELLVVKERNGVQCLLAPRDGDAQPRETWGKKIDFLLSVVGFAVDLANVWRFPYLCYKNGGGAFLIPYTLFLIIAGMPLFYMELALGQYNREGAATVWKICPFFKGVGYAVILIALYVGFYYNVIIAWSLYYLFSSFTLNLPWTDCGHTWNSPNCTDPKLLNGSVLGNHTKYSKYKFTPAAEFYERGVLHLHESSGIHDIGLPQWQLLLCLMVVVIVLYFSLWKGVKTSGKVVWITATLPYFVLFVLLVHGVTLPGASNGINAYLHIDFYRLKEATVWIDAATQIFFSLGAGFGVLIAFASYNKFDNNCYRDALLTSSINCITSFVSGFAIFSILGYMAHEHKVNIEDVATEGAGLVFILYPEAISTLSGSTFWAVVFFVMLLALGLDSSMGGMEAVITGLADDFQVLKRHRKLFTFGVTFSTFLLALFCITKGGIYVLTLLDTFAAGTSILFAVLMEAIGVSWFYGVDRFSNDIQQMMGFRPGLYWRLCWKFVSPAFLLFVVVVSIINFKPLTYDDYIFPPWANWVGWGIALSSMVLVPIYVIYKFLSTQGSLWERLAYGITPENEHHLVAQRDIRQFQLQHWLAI
Chain of Cytochrome P450 2D6 (P10635 whole entry): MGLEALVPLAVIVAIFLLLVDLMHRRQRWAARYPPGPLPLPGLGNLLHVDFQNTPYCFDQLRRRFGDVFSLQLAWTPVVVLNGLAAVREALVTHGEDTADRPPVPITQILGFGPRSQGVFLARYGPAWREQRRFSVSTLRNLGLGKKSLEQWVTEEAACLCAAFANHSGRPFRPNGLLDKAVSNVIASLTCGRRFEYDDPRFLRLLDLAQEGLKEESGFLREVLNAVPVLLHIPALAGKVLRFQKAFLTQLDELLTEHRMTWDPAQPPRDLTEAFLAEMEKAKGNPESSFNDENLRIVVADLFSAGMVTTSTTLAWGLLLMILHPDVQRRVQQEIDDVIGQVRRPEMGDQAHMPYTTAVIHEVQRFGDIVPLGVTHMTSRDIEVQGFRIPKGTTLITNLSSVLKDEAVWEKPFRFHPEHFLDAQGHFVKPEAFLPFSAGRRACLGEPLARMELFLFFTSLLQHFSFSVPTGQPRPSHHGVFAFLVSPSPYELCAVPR
Chain of Cytochrome P450 2C19 (P33261 whole entry): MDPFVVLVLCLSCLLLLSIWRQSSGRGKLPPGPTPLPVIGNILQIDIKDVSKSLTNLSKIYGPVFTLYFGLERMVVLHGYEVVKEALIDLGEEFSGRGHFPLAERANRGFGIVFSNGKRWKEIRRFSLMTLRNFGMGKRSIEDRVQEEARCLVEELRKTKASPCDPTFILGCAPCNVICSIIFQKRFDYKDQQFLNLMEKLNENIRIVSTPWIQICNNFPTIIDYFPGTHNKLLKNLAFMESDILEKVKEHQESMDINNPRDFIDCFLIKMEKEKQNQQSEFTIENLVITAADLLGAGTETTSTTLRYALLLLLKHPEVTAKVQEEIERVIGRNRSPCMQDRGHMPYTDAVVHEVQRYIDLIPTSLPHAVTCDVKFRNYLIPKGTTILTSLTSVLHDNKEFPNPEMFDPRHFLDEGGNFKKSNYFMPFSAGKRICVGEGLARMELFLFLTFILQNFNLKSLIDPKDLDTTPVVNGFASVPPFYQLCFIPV
Chain of Cytochrome P450 3A4 (P08684 whole entry): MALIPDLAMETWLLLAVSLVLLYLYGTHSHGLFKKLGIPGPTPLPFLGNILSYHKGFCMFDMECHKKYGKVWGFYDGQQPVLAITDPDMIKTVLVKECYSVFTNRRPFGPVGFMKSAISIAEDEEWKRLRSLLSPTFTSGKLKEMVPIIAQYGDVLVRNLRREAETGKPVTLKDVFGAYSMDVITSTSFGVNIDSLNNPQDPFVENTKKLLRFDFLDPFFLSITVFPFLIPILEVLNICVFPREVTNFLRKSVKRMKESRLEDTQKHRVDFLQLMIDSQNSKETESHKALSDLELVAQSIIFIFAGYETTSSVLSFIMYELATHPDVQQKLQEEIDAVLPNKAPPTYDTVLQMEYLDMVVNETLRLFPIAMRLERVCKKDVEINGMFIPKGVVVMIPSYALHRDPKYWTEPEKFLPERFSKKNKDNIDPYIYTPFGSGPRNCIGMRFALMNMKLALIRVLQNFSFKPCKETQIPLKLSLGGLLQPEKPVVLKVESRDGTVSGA

`Clc1ccc([C@@]2(COC3CCC3)[C@@H]3CNC[C@@H]32)cc1Cl`: the pIC50 was 5.52 in assay [1]; under 5.00 in assay [3]; under 5.00 in assay [4]; under 5.00 in assay [5]; under 5.00 in assay [7]. Moreover, the pKi in [2] was 9.40; in assay [6], 8.60; in assay [8] it was 8.20.

Turning to `Clc1ccc([C@@]2(COCC3CC3)[C@@H]3CNC[C@@H]32)cc1Cl`, the negative-log Ki (pKi) is 9.20 in assay [2], 8.10 in assay [6] and 8.00 in assay [8]. The negative-log IC50 (pIC50) is 6.00 in assay [3], under 5.00 in assay [4], under 5.00 in assay [5] and under 5.00 in assay [7].

As to `CCOC[C@H]1[C@@H]2CNC[C@@]21c1ccc(Cl)c(Cl)c1`, the result in [9], in assay [10], in assay [12], in [13], in assay [15] and in [17] was Active. In addition, the outcome in assay [18] was Active. Further, in assay [11], the Activity entry was “Dose-dependent effect”. The Selectivity ratio in [14] was determined as 50. Moreover, the result in [16] and in [19] was inactive.

With `CN(C)CCCC1(c2ccc(F)cc2)OCc2cc(C#N)ccc21` (centres undefined), in [20], the result was Active.

As for `COCC[C@H]1[C@]2(C)CNC[C@]12c1ccc(Cl)c(Cl)c1` (relative stereo), the figures for the negative-log IC50 (pIC50) in assay [21], in assay [22] and in assay [23] were 9.40, 7.80 and 8.80, respectively. The pKi in assay [2] is 9.60; in [6] it was 9.00; in [8], 7.30.

With `Cc1csc(C[C@H]2[C@@H]3CNC[C@@]32c2ccc(Cl)c(Cl)c2)n1` (relative stereo), the pIC50 in assay [21] is 9.60; in [22], 7.70; in [23], 9.00. Besides, the values for the negative-log Ki (pKi) in assay [2], in [6] and in [8] were 10.10, 9.90 and 7.70, respectively.
